*1 amine or outer side, *2 acyl side, *3 side chain or, on linkers, in order; H or OH if unused. Where a SMILES comes first, the peptide text is derived from it. Bridges are numbered along the chain shown (N, C = ends). [ ]: non-standard residue; d: D form. N(2-mercaptoethyl)Gly = O=C(CN(CCS[*:3])[*:1])[*:2]
Experiments:
[1] = target: Somatostatin receptor type 5 (Homo sapiens, UniProt P35346); assay: Binding affinity of human Somatostatin receptor type 5 (hsst5) by the displacement of [125I]- Tyr11 somatostatin-14 in CHO-K1 cells; assay type: cell-based
Procedure, shortened: (§1)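 Membranes from CHO-K1 cells stably expressing each cloned human receptor, prepared in 50 mM Tris-HCl pH 7.8 with EGTA, MgCl2 and protease inhibitors. Membranes (0.2 or 0.4 mg/mL protein, receptor-dependent) incubated with 125I-Tyr11 somatostatin-14 for 45 min at room temperature. Nonspecific binding taken with […] somatostatin. Bound ligand separated by GF/C filtration and counted. Triplicate wells, at least two experiments. IC50 taken from inhibition curves, mean ± SEM.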

[2] = target: Somatostatin receptor type 3 (Homo sapiens, UniProt P32745); assay: Binding affinity of human Somatostatin receptor type 3 (hsst3) by the displacement of [125I]- Tyr11 somatostatin-14 in CHO-K1 cells; assay type: cell-based; procedure, shortened: as §1
[3] = target: Somatostatin receptor type 4 (Homo sapiens, UniProt P31391); assay: Binding affinity of human Somatostatin receptor type 4 (hsst4) by the displacement of [125I]- Tyr11 somatostatin-14 in CHO-K1 cells; assay type: cell-based; procedure, shortened: as §1
[4] = target: Somatostatin receptor type 2 (Homo sapiens, UniProt P30874); assay: Binding affinity of human Somatostatin receptor type 2 (hsst2) by the displacement of [125I]- Tyr11 somatostatin-14 in CHO-K1 cells; assay type: cell-based; procedure, shortened: as §1
[5] = target: Somatostatin receptor type 1 (Homo sapiens, UniProt P30872); assay: Binding affinity of human Somatostatin receptor type 1 (hsst1) by the displacement of [125I]- Tyr11 somatostatin-14 in CHO-K1 cells.; assay type: cell-based; procedure, shortened: as §1
[6] = Half life in renal homogenate; assay type: ADME, tissue-based
Procedure, shortened: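 Peptides at 0.4 mg/mL final were incubated in rat renal homogenate at 37 °C for up to 4 h. Samples were taken at several time points. The fraction of intact peptide was measured by HPLC from the loss of major-peak area.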

Somatostatin receptor type 2, sequence (P30874 whole entry): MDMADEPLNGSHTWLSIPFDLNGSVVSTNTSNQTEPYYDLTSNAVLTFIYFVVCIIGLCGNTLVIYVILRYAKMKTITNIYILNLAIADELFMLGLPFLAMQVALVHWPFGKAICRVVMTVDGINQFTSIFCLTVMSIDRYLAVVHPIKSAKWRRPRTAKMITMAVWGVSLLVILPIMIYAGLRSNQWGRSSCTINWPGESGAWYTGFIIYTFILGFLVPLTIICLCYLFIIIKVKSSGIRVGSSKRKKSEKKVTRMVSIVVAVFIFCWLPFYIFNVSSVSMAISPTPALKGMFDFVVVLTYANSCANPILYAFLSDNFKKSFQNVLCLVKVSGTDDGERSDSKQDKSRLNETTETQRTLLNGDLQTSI
Somatostatin receptor type 1, sequence (P30872 whole entry): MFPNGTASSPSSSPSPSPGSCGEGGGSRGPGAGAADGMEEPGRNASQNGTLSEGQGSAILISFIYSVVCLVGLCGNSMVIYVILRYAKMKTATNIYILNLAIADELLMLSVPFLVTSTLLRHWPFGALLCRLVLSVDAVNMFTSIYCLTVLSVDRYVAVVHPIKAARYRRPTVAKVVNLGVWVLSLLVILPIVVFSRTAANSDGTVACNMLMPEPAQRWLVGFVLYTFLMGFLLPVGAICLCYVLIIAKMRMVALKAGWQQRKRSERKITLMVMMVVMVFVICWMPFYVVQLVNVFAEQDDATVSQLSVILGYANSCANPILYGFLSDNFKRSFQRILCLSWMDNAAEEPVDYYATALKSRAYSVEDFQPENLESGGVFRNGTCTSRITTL
Somatostatin receptor type 4, sequence (P31391 whole entry): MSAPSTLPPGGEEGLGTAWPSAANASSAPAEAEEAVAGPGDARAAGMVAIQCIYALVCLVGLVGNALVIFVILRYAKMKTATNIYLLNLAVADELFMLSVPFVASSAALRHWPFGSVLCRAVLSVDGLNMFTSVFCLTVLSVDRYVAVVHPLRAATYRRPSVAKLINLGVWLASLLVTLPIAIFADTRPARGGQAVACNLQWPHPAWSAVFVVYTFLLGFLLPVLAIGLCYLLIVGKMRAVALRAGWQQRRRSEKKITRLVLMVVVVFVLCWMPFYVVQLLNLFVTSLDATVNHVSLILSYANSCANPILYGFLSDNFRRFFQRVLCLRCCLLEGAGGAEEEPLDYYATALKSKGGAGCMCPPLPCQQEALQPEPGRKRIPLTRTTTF
Somatostatin receptor type 5, sequence (P35346 whole entry): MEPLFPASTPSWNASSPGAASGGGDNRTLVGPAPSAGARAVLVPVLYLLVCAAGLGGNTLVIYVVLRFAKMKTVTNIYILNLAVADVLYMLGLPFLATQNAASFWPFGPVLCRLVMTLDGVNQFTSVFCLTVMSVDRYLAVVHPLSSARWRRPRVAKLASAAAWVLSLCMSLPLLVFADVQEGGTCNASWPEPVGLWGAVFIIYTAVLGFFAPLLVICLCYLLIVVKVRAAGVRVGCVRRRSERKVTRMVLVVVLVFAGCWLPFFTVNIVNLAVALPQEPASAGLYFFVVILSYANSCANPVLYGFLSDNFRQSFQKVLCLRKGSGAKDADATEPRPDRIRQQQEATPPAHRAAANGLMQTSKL
Somatostatin receptor type 3, sequence (P32745 whole entry): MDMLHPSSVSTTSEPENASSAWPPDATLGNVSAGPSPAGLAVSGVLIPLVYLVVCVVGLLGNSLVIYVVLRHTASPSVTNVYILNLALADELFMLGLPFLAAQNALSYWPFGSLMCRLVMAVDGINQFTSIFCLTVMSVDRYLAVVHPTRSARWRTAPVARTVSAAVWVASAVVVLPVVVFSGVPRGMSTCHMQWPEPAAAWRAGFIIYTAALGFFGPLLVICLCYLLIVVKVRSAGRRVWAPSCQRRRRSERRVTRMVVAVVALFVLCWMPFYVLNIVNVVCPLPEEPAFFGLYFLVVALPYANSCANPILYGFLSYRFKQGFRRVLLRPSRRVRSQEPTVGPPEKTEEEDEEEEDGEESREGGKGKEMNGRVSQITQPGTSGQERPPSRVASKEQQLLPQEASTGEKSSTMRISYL

IC50 [1] | IC50 [2] | IC50 [3] | IC50 [4] | IC50 [5] | half-life [6] | IC50 ([1]; cho-k1) | IC50 ([2]; cho-k1) | IC50 ([3]; cho-k1) | IC50 ([4]; cho-k1) | IC50 ([5]; cho-k1) | Structure (SMILES)
 | 15.6 nM | > 100 nM | 28.7 nM | > 1000 nM |  |  |  |  |  |  | C[C@@H](O)[C@@H]1NC(=O)[C@H](CCCCN)NC(=O)[C@@H](Cc2c[nH]c3ccccc23)NC(=O)[C@H](Cc2c[nH]c3ccccc23)NC(=O)[C@H](Cc2ccccc2)NC(=O)CSSCCN(CC(N)=O)C(=O)[C@H](Cc2ccccc2)NC1=O
2.8 nM | > 100 nM | > 100 nM | 1.3 nM | > 1000 nM |  |  |  |  |  |  | C[C@@H](O)[C@@H]1NC(=O)[C@H](CCCCN)NC(=O)[C@@H](Cc2c[nH]c3ccccc23)NC(=O)[C@H](Cc2c[nH]c3ccccc23)NC(=O)[C@H](Cc2ccccc2)NC(=O)CCSSCCN(CC(N)=O)C(=O)[C@H](Cc2ccccc2)NC1=O
7.8 nM | > 100 nM | 49.5 nM | 4.1 nM | > 1000 nM |  |  |  |  |  |  | C[C@@H](O)[C@@H]1NC(=O)[C@H](CCCCN)NC(=O)[C@@H](Cc2c[nH]c3ccccc23)NC(=O)[C@H](Cc2c[nH]c3ccccc23)NC(=O)[C@H](Cc2ccccc2)NC(=O)CNCCSSCCN(CC(N)=O)C(=O)[C@H](Cc2ccccc2)NC1=O

More lines, now with the values behind:

Structure (SMILES) | IC50 [1] | IC50 [2] | IC50 [3] | IC50 [4] | IC50 [5] | half-life [6] | IC50 ([1]; cho-k1) | IC50 ([2]; cho-k1) | IC50 ([3]; cho-k1) | IC50 ([4]; cho-k1) | IC50 ([5]; cho-k1)
C[C@@H](O)[C@@H]1NC(=O)[C@H](CCCCN)NC(=O)[C@@H](Cc2c[nH]c3ccccc23)NC(=O)[C@H](Cc2c[nH]c3ccccc23)NC(=O)[C@H](Cc2ccccc2)NC(=O)[C@@H](N)CSSCCN(CC(N)=O)C(=O)[C@H](Cc2ccccc2)NC1=O (H-CFW[dW]KTF[N(2-mercaptoethyl)Gly]-NH2; disulfide 1-8) | 1.2 nM | 40.7 nM | 41.1 nM | 5.2 nM | > 1000 nM | 3 h |  |  |  |  | 
C[C@@H](O)[C@@H]1NC(=O)[C@@H](CCCCN)NC(=O)[C@@H](Cc2c[nH]c3ccccc23)NC(=O)[C@@H](Cc2c[nH]c3ccccc23)NC(=O)[C@H](Cc2ccccc2)NC(=O)C(NC(=O)[C@@H](N)Cc2ccccc2)CSSCCN(CC(N)=O)C(=O)[C@@H](Cc2ccccc2)NC1=O (stereo not given in full) |  |  |  |  |  |  | 4.5 nM | > 100 nM | 35.9 nM | 12.8 nM | > 1000 nM
C[C@@H](O)[C@@H]1NC(=O)[C@H](CCCCN)NC(=O)[C@@H](Cc2c[nH]c3ccccc23)NC(=O)[C@H](Cc2c[nH]c3ccccc23)NC(=O)[C@H](Cc2ccccc2)NC(=O)CCCNC(=O)CCCN(CC(N)=O)C(=O)[C@H](Cc2ccccc2)NC1=O | 1 nM | > 100 nM | 7 nM | 3 nM | > 1000 nM |  |  |  |  |  | 
C[C@@H](O)[C@@H]1NC(=O)[C@@H](CCCCN)NC(=O)[C@@H](Cc2c[nH]c3ccccc23)NC(=O)[C@@H](Cc2c[nH]c3ccccc23)NC(=O)[C@H](Cc2ccccc2)NC(=O)CN(C(=O)[C@@H](N)Cc2ccccc2)CCSSCCN(CC(N)=O)C(=O)[C@@H](Cc2ccccc2)NC1=O |  |  |  |  |  |  | 18.2 nM | > 100 nM | > 100 nM | 2.5 nM | > 1000 nM

— ChEMBL document CHEMBL1135917, “Human somatostatin receptor specificity of backbone-cyclic analogues containing novel sulfur building units” (J Med Chem, 2002)
